Measured values: ChEMBL document CHEMBL3352248, “Converting potent indeno[1,2-b]indole inhibitors of protein kinase CK2 into selective inhibitors of the breast cancer resistance protein ABCG2” (J Med Chem, 2015)
Calls of active or inactive are those of the source. No cut-off for these calls is given here.

Assays:
[1] = Intrinsic cytotoxicity against HEK293 cells assessed as reduction in cell viability after 72 hrs by MTT assay; type: cell-based; conditions: human, read-out: IG50
In short: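 Wild-type HEK293 cells were seeded at 1 × 10^4/well, incubated overnight, then treated with compound (0–250 μM) for 72 h. MTT at 0.5 mg/mL was added for 4 h at 37 °C. Formazan was dissolved in DMSO/ethanol 1:1, and absorbance was read at 570 nm minus 690 nm to give IG50.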

ABCG2 [2] = biological target: T1, ABCG2 (Homo sapiens, UniProt Q9UNQ0); test: Inhibition of ABCG2 (unknown origin) expressed in HEK293 cells assessed as reduction in mitoxantrone efflux at 10 uM after 30 mins by FACS method; type: cell-based; conditions: HEK293 cells expressing ABCG2, probe mitoxantrone
T1 sequence (Q9UNQ0 whole entry): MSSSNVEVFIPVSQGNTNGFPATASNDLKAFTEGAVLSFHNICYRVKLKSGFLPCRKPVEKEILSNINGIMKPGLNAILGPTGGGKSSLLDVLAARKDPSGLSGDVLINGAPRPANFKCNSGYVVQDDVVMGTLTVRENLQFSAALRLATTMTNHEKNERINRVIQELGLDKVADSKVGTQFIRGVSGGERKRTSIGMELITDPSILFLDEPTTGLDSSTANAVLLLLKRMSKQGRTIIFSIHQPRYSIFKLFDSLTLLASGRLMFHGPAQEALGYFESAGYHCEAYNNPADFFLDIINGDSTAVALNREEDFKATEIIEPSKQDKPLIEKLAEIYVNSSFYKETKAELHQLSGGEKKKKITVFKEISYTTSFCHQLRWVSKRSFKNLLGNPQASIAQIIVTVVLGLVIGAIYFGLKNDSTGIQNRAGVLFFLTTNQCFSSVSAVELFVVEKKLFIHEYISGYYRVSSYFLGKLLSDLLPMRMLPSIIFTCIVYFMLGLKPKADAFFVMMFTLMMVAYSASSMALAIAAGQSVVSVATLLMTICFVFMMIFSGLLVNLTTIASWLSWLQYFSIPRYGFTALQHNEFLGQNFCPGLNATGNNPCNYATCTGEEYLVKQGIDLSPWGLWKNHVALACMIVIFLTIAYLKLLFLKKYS
In short: (§1)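 HEK293 cells stably transfected with ABCG2 (kept in 0.75 mg/mL G418) were seeded at 1.0 × 10^5/well and grown 72 h. They were then exposed to 5 μM mitoxantrone for 30 min at 37 °C with or without compound, washed and trypsinized. Intracellular fluorescence was read by flow cytometry (FL4, ≥10,000 events).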

[3] = biological target: T2, Broad substrate specificity ATP-binding cassette transporter ABCG2 (Homo sapiens, UniProt Q9UNQ0); test: Inhibition of ABCG2 (unknown origin) expressed in HEK293 cells assessed as reduction in mitoxantrone efflux after 30 mins by FACS method; type: cell-based; in short: as §1
T2 sequence (Q9UNQ0 whole entry): T1 sequence (Q9UNQ0 whole entry)

HEK293 = test: Selectivity index, ratio of IC50 for human recombinant CK2a1/CK2b holoenzyme expressed in Escherichia coli BL21(DE3) to IC50 for ABCG2 (unknown origin) expressed in HEK293 cells
ABCG2 [4] = test: Selectivity index, ratio of IC50 for intrinsic cytotoxicity against HEK293 cells to IC50 for ABCG2 (unknown origin) expressed in HEK293 cells; type: toxicity, cell-based; conditions: human, HEK293 cells expressing ABCG2, read-out: Selectivity Index
Casein kinase II = Casein kinase II (Homo sapiens, UniProt P19784+P67870+P68400); test: Inhibition of human recombinant CK2a1/CK2b holoenzyme expressed in Escherichia coli BL21(DE3) pre-incubated for 10 mins before substrate addition by capillary electrophoresis based assay
Casein kinase II, sequence (P67870 whole entry): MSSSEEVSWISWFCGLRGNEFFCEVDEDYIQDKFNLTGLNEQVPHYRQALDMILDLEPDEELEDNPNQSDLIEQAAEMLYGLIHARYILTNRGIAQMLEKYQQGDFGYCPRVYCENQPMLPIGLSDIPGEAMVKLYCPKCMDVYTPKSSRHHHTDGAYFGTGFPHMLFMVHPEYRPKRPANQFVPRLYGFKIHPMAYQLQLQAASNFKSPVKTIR
Casein kinase II, sequence (P68400 whole entry): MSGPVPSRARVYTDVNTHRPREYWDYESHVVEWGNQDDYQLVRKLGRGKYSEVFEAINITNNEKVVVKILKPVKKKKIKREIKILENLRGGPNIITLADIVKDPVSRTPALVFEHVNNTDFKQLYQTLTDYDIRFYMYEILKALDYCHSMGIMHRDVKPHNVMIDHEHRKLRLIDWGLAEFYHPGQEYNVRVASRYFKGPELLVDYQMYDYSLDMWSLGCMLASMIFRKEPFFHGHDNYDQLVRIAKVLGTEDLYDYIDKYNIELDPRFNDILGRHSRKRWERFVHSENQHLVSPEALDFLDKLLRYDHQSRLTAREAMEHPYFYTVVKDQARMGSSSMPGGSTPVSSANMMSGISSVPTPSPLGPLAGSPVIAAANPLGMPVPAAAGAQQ
Casein kinase II, sequence (P19784 whole entry): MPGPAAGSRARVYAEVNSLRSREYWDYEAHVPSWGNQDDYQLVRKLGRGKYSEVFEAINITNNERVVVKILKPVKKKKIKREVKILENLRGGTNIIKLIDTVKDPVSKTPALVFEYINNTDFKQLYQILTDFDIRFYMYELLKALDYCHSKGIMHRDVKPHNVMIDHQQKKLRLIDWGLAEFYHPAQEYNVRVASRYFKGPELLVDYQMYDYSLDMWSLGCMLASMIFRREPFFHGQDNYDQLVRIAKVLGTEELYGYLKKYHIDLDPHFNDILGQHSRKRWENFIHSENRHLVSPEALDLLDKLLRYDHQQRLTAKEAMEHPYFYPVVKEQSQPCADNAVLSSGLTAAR

MCF7 [5] = test: Induction of apoptosis in human MCF7 cells assessed as reduction in nuclear size at 20 to 100 uM after 24 hrs by Hoechst 33258 staining based fluorescence assay; type: functional, cell-based
In short: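 MCF-7 cells grown in RPMI 1640 GlutaMax with 10% fetal calf serum, seeded 5.0 × 10^4 cells/well and incubated overnight. Medium then replaced with medium containing compound at 20 or 100 μM; 1% DMSO as control. Incubation 24 h at 37 °C, 5% CO2. Nuclei stained with Hoechst 33258 (3 μg/mL in methanol), 30 min at room temperature in the dark. Nuclear morphology examined by fluorescence microscopy.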

MCF7 [6] = test: Inhibition of cell proliferation of human MCF7 cells assessed as DNA synthesis at 20 uM after 24 hrs by EdU-click assay; type: functional; parameters: scale not given: the % may be the effect or the level left
In short: (§2)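 MCF-7 cells were grown in RPMI 1640 GlutaMax plus 10% FCS, seeded 5.0 × 10^4/well and incubated overnight. They were then exposed to inhibitor at 20 or 100 μM for 24 or 48 h (37 °C, 5% CO2), with 1% DMSO as control. EdU was incorporated and click-coupled to TAMRA azide, with Hoechst counterstain. Microscope counts gave TAMRA-positive nuclei as a percentage of total nuclei. Values are the mean (±SD) of four assays.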

MCF7 [7] = test: Induction of cell damage in human MCF7 cells at 20 to 100 uM after 24 hrs by Hoechst 33258 staining based fluorescence assay; type: functional
In short: (§3)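 MCF-7 cells in RPMI 1640 GlutaMax with 10% FCS, seeded 5.0 × 10^4 per well and left overnight. Medium was replaced with inhibitor at 20 or 100 μM, with 1% DMSO as control, for 24 h at 37 °C, 5% CO2. Nuclei were stained with Hoechst 33258 (3 μg/mL in methanol) for 30 min at room temperature in the dark and examined by fluorescence microscopy (DAPI filter) for nuclear morphology.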

MCF7 [8] = test: Induction of apoptosis in human MCF7 cells assessed as chromatin condensation at 20 to 100 uM after 24 hrs by Hoechst 33258 staining based fluorescence assay; type: functional, cell-based; conditions: in the assay text read “100 uM” for “20 to 100 uM”; in short: as §3
MCF7 [9] = test: Inhibition of cell proliferation of human MCF7 cells assessed as DNA synthesis at 100 uM after 24 hrs by EdU-click assay; type: functional, cell-based; in short: as §2
MCF7 [10] = test: Induction of cell death in human MCF7 cells assessed as viable cell level at 20 to 100 uM after 24 hrs by Hoechst 33258 staining based fluorescence assay; type: functional
In short: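 MCF-7 cells grown in RPMI 1640 GlutaMax with 10% fetal calf serum, seeded at 5.0 × 10^4 cells/well and left overnight. Medium then replaced with fresh medium holding inhibitor at 20 or 100 μM, with 1% DMSO as control, for 24 h at 37 °C, 5% CO2. Nuclei stained with Hoechst 33258 (3 μg/mL in methanol, 30 min, room temperature, dark). Total cells counted and nuclear morphology examined by fluorescence microscopy.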

MCF7 [11] = test: Inhibition of cell proliferation of human MCF7 cells assessed as DNA synthesis at 20 uM after 48 hrs by EdU-click assay; type: functional; parameters: scale not given: the % may be the effect or the level left; in short: as §2

SMILES	CC50 at 72 h [1] [µM]	inhibition at 0.5 h, 10 µM (ABCG2 [2]) [%]	IC50 [3] [µM]	Ratio IC50 (HEK293)	selectivity ratio (ABCG2 [4])	IC50 (Casein kinase II) [µM]	also measured
CCc1c2c(nc3ccc(O)cc13)-c1cc3c(c(=O)n1C2)COC(=O)[C@]3(O)CC [7-ETHYL-10-HYDROXYCAMPTOTHECIN]	0.005	–	–	–	–	–	–
O=C1c2c(O)ccc(O)c2C(=O)c2c(NCCNCCO)ccc(NCCNCCO)c21 [MITOXANTRONE]	0.009	–	–	–	–	–	–
CC1CC(=O)c2c3c(n(CCc4ccccc4)c2C1)-c1ccccc1C3=O (stereo unspecified)	> 100	100	0.23	11	–	–	–
CC1CC(=O)c2c3c(n(C(C)C)c2C1)-c1ccccc1C3=O (stereo unspecified)	–	65	4.1	–	–	–	–
CC1CCc2c(c3c(n2C(C)C)-c2ccccc2C3=O)C1=O (stereo unspecified)	–	40	20	–	–	–	–
COc1cccc(CCn2c3c(c4c2-c2ccccc2C4=O)C(=O)CCC3)c1	12.7	78	0.31	16	41	5.1	–
CC(C)n1c2c(c3c1-c1ccccc1C3=O)C(=O)CCC2	–	15	35	–	–	–	–
CC(C)n1c2c(c3c1-c1ccccc1C3=O)C(=O)C(Cc1ccccc1)(Cc1ccccc1)CC2	6	90	0.61	18	10	11	–
O=C1CCCc2c1c1c(n2CCCc2ccccc2)-c2ccccc2C1=O	> 100	83	0.79	8	> 127	6	–
CC1CC(=O)c2c3c(n(Cc4ccccc4)c2C1)-c1ccccc1C3=O (stereo unspecified)	–	33	15	2	–	35	–
COc1ccc(CCn2c3c(c4c2-c2ccccc2C4=O)C(=O)CCC3)cc1	68.5	131	0.7	6	–	–	–
CC(C)=CCOc1cccc2c1-c1c(c3c(n1C(C)C)CCCC3=O)C2=O	31	60	1.6	–	–	–	Activity (MCF7 [5]): Active; Activity (MCF7 [6]): 14%; Activity (MCF7 [7]): Active; Activity (MCF7 [8]): Active; inhibition (MCF7 [9]): Active; Activity (MCF7 [10]): 10%; Activity (MCF7 [11]): 1.3%
O=C1CCCc2c1c1c(n2Cc2ccccc2)-c2ccccc2C1=O	–	18	30	0.5	–	15	–
COc1ccc2[nH]cc(CCNC(=O)c3cc(=O)c4c(OCc5ccc(Br)cc5)cccc4o3)c2c1	96	98	0.13	–	–	–	–
COc1ccccc1CCn1c2c(c3c1-c1ccccc1C3=O)C(=O)CCC2	27.2	106	0.21	7	130	1.4	–
O=C1CC(c2ccccc2)Cc2c1c1c(n2CCc2ccccc2)-c2ccccc2C1=O (stereo unspecified)	20.1	83	0.49	30	41	15	–
CC(C)=CCOc1cccc2c1C(=O)c1c3c(n(C(C)C)c1-2)CCCC3=O	–	74	3	–	–	–	–
O=C1CCCc2c1c1c(n2CCc2ccccc2)-c2ccccc2C1=O	30.7	100	0.43	16	71	7	–
COc1ccc2c3c([nH]c2c1)[C@H](CC(C)C)N1C(=O)[C@H](CCC(=O)OC(C)(C)C)NC(=O)[C@@H]1C3	32	–	–	–	–	–	–
O=C1CC(c2ccccc2)Cc2c1c1c(n2Cc2ccccc2)-c2ccccc2C1=O (stereo unspecified)	16.9	68	0.96	–	18	55	–
